According to ChEMBL document CHEMBL3259810, “Design and synthesis of 3,4-dihydro-2H-benzo[h]chromene derivatives as potential NF-κB inhibitors” (Bioorg Med Chem Lett, 2014):

Key:
[1] = biological target: T1, Nuclear factor NF-kappa-B complex (Homo sapiens) (UniProt Q00653+P19838+Q04206); assay: Inhibition of transcriptional activity of NF-kappaB (unknown origin) transfected in LPS-stimulated mouse RAW264.7 cells at 100 uM after 16 hrs by secretory alkaline phosphatase reporter gene assay relative to control; type: cell-based
How it was run: (§1)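 LPS-stimulated RAW 264.7 macrophages carrying NF-κB-driven SEAP reporter; cell-free media heated 65℃ 5 min, then reacted with 500 µM 4-methylumbelliferyl phosphate, 2 M diethanolamine, 1 mM MgCl₂ in the dark at room temperature for 1 h. Fluorescence read at excitation 360 nm / emission 449 nm (RFU). Percent inhibition tested at 100 μM; IC₅₀ as mean of three experiments.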

[2] = system: NCI-H23; assay: Cytotoxicity against human NCI-H23 cells assessed as growth inhibition after 72 hrs by SRB assay; type: functional; conditions: NCI-H23, 72 h
[3] = biological target: Nuclear factor NF-kappa-B complex (Homo sapiens, UniProt P19838+Q00653+Q04206); assay: Inhibition of transcriptional activity of NF-kappaB (unknown origin) transfected in LPS-stimulated mouse RAW264.7 cells after 16 hrs by secretory alkaline phosphatase reporter gene assay; type: cell-based; how it was run: as §1
[4] = biological target: T1, Nuclear factor NF-kappa-B complex (Homo sapiens); assay: Potency index, ratio of PDTC IC50 to compound IC50 for inhibition of transcriptional activity of NF-kappaB (unknown origin) transfected in LPS-stimulated mouse RAW264.7 cells

T1 sequence (P19838 whole entry, looked up): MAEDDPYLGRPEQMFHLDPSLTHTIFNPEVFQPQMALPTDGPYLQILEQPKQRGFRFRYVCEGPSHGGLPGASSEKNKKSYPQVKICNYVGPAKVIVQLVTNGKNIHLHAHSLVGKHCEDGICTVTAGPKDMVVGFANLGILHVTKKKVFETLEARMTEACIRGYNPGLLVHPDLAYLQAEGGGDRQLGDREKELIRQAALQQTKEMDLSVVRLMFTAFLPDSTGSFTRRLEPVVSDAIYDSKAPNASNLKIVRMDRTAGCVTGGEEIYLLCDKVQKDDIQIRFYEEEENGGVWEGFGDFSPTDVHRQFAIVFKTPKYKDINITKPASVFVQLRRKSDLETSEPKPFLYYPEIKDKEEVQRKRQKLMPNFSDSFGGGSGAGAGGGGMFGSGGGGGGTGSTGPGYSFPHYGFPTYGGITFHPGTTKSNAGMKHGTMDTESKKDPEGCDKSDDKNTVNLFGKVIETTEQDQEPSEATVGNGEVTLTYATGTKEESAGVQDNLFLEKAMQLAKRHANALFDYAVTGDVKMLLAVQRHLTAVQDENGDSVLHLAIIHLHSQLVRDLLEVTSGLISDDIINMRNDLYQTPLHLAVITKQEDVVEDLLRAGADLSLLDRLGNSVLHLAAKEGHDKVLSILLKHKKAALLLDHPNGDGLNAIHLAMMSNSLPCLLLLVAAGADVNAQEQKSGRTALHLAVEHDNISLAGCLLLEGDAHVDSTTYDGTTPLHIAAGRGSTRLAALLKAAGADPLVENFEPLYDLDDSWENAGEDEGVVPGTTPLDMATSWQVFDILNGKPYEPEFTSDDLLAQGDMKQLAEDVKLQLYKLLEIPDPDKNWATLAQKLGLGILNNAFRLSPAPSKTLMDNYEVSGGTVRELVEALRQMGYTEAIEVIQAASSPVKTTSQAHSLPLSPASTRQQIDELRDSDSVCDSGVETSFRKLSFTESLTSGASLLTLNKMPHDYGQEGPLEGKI
T1 sequence (Q00653 whole entry, looked up): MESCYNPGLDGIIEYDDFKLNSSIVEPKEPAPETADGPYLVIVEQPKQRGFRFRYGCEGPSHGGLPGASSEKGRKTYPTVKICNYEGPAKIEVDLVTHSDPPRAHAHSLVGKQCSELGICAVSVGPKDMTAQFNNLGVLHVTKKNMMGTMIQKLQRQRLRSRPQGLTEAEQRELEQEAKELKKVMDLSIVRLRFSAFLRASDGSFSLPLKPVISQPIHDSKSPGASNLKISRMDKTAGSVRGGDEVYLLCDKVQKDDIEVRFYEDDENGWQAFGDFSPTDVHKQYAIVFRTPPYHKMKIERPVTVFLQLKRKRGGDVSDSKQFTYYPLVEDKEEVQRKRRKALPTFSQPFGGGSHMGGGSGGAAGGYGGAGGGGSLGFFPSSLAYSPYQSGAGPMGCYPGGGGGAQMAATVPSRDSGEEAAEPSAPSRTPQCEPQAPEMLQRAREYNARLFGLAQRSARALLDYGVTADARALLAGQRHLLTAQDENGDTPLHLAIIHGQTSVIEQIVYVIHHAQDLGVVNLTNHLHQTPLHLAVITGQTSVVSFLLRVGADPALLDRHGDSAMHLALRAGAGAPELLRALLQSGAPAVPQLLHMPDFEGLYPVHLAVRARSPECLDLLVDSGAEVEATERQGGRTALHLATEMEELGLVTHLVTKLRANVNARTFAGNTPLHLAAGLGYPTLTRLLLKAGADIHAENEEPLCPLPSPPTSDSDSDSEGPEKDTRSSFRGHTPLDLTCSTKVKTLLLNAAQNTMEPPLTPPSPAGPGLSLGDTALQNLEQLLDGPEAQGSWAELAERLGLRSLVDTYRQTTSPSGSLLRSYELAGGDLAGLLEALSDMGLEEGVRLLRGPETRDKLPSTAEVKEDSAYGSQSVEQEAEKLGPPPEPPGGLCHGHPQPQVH
T1 sequence (Q04206 whole entry, looked up): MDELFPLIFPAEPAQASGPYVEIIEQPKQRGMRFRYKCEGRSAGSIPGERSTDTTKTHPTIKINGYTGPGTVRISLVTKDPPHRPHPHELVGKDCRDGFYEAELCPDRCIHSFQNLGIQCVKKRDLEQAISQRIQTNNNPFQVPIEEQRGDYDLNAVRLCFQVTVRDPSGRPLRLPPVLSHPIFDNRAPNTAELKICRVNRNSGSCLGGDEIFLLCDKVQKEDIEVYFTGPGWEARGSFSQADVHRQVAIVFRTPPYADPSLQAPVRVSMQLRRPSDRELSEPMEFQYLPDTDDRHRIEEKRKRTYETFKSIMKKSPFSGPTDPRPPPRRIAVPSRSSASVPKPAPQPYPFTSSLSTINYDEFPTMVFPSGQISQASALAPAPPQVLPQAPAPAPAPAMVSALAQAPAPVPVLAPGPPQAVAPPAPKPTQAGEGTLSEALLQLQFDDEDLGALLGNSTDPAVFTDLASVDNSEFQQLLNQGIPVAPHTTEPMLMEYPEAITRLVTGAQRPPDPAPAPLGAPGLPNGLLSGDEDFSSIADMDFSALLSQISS
Chain of Nuclear factor NF-kappa-B complex (P19838 1-433 limits assumed): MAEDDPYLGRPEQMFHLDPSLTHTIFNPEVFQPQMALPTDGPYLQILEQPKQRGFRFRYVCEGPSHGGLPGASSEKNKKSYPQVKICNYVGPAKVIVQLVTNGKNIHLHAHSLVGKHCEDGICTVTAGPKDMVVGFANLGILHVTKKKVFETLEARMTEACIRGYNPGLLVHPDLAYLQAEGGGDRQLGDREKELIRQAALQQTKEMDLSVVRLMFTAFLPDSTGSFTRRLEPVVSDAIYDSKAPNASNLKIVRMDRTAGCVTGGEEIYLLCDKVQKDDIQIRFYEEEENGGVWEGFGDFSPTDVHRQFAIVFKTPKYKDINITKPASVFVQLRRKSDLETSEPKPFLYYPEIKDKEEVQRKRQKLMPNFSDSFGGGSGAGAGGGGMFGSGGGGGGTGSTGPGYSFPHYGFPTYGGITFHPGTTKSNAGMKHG
Chain of Nuclear factor NF-kappa-B complex (Q00653 1-454 limits assumed): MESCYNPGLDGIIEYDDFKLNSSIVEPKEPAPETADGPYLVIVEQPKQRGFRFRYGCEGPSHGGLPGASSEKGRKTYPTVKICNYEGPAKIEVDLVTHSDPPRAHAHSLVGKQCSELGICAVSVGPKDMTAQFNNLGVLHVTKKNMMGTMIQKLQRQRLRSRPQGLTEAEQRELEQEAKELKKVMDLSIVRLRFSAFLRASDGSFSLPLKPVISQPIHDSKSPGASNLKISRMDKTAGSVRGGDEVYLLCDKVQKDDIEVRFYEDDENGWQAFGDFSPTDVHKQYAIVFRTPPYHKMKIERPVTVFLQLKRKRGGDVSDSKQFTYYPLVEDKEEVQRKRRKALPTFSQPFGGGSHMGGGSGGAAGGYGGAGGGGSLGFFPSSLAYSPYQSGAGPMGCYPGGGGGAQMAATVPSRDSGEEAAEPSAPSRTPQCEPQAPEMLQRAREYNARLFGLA
Chain of Nuclear factor NF-kappa-B complex (Q04206 whole entry): as the sequence (Q04206 whole entry, looked up) above

Compound	inhibition [1] [%]	GI50 [2] [µM]	IC50 [3] [µM]	Ratio IC50 [4]
CC(C)C(=O)NCC1CCc2ccc3ccccc3c2O1 (stereo unspecified)	31	> 30		
c1ccc(CNCC2CCc3ccc4ccccc4c3O2)cc1 (stereo unspecified)	> 100	10.4	14.6	
Clc1ccc(NCC2CCc3ccc4ccccc4c3O2)cc1 (stereo unspecified)	94	29.8	26.5	
O=C(Nc1ccccc1C(F)(F)F)C1CCc2ccc3ccccc3c2O1 (stereo unspecified)	> 100	0.521	2.4	15
CC(=O)NCC1CCc2ccc3ccccc3c2O1 (stereo unspecified)	35	> 30		
S=C(S)N1CCCC1 [PYRROLIDINE DITHIOCARBAMATE]			37.2	
COc1cc2c(cc1O)CCC(C(=O)Nc1ccccc1)O2 (stereo unspecified)			40.1	
COc1ccc(NC(=O)C2CCc3ccc4ccccc4c3O2)cc1 (stereo unspecified)	> 100	3.98	12.9	
Clc1cccc(NCC2CCc3ccc4ccccc4c3O2)c1 (stereo unspecified)	36	17.2		
O=C(Nc1ccc(O)cc1)C1CCc2ccc3ccccc3c2O1 (stereo unspecified)	> 100	11.3	5	
O=C(Nc1ccccc1O)C1CCc2ccc3ccccc3c2O1 (stereo unspecified)	91	> 30	12.3	
O=C(Nc1ccc(Cl)cc1)C1CCc2ccc3ccccc3c2O1 (stereo unspecified)	> 100	2.79	5.8	
c1ccc(NCC2CCc3ccc4ccccc4c3O2)cc1 (stereo unspecified)	49	25.8		
FC(F)(F)c1ccc(NCC2CCc3ccc4ccccc4c3O2)cc1 (stereo unspecified)	42	> 30		
O=C(Nc1cccc(Cl)c1)C1CCc2ccc3ccccc3c2O1 (stereo unspecified)	87	> 30	27.9	
O=C(Nc1ccccc1)C1CCc2ccc3ccccc3c2O1 (stereo unspecified)	62	> 30	43.5	
O=C(Nc1cc(Cl)cc(Cl)c1)C1CCc2ccc3ccccc3c2O1 (stereo unspecified)	52	> 30	96.7	
CCNCC1CCc2ccc3ccccc3c2O1 (stereo unspecified)	39	> 30		
COc1ccc(NCC2CCc3ccc4ccccc4c3O2)cc1 (stereo unspecified)	88	12.8	44.5	
CC(C)CNCC1CCc2ccc3ccccc3c2O1 (stereo unspecified)	> 100	11.7	27.1	
CC(C)CCNCC1CCc2ccc3ccccc3c2O1 (stereo unspecified)	> 100	11.3	25.9	
FC(F)(F)c1cc(NCC2CCc3ccc4ccccc4c3O2)cc(C(F)(F)F)c1 (stereo unspecified)	96	14.6	56.3	
O=C(Nc1cc(C(F)(F)F)cc(C(F)(F)F)c1)C1CCc2ccc3ccccc3c2O1 (stereo unspecified)	66	11.2	63.8	
CC(C)CC(=O)NCC1CCc2ccc3ccccc3c2O1 (stereo unspecified)	77	> 30	56.3	
O=C(Nc1ccc(C(F)(F)F)cc1)C1CCc2ccc3ccccc3c2O1 (stereo unspecified)	> 100	3.48	12.9	
O=C(Nc1ccc(Cl)c(Cl)c1)C1CCc2ccc3ccccc3c2O1 (stereo unspecified)	40	23.5		
O=C(NCC1CCc2ccc3ccccc3c2O1)c1ccccc1 (stereo unspecified)	> 100	11.4	48.6	
